Hits are enriched below; roughly 2% of the tested compounds scored in any of these assays.
CDK5 p35 inh: blocks human CDK5/p35 kinase activity; Q00535+Q15078; inhibition, % at 10 µM; Recombinant CDK5/p35, ADP-Glo luminescence, 60 min; 330,000 compounds, 0.01% hits;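 active means highest replicate inhibition of at least 50% and at least 75% of replicates reaching 50%; inconclusive means only one of the two criteria met; inactive means both criteria failed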;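 further: plate controls were DMSO neutral control for no effect and GW8510 at 10 µM for full effect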
Target sequence (Q00535 whole entry, looked up): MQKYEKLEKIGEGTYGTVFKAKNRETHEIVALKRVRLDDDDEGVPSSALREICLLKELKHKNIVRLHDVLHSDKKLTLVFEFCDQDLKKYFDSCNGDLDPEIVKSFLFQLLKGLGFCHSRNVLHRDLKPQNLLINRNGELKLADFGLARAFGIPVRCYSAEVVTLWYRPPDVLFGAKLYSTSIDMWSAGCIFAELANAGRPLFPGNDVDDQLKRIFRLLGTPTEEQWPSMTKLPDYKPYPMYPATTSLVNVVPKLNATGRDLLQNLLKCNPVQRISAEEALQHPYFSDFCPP
Target sequence (Q15078 whole entry, looked up): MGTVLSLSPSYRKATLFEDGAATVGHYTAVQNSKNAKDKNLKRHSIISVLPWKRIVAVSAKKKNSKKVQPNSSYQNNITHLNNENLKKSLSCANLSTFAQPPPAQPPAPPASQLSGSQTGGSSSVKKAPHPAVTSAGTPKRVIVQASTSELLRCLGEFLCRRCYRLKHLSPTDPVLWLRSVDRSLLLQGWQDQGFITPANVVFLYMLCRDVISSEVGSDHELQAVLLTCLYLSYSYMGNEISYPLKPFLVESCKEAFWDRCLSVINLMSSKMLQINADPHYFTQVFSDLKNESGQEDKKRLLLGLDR
C2C12 statin: suppressors of simvastatin-induced myotoxicity in C2C12 myotubes; AID 602340; 330,000 compounds, 0.78% hits; ATP luminescence, 48 h; scaled: DMSO 0, geranylgeraniol control 100; rescue of ATP level, % at 7.49 µM;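 active means mean ATP rescue above about 67%, or every replicate alone reaching that limit, limit read from the data, passing the limit was not always enough; inconclusive means no clear call, values can overlap the other calls; inactive means mean under the limit and some replicate under it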;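 further: myotubes were challenged with 10 µM simvastatin during compound exposure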
S100A4 inh HTS: blocks human S100A4 binding to myosin IIA peptide | P26447 | S100A4/TAMRA-MyoIIA peptide fluorescence polarization | inhibition, % at 10.7 µM | 360,000 compounds, 0.14% hits;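 active means mean inhibition of at least 70% across replicates, with every replicate also reaching that level; inconclusive means mean inhibition reaches 70% but some replicates fall short; inactive means mean inhibition below 70%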
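Material: human S100A4 monomer with TAMRA-labelled myosin IIA peptide; buffer or medium: HEPES pH 7.2 with CaCl2, KCl, NaCl, DTT, Triton; compound dosing: one concentration per compound; schedule: 5 min incubation before reading; benchmarks: neutral control DMSO, positive control TFP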
CAL PDZ FP-1: human CAL PDZ-peptide interaction inhibition; Q9HD26; purified CAL PDZ, TMR-peptide fluorescence polarization, 1 h; inhibition, % at 20 µM; 330,000 compounds, 0.02% hits; AID 504414;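 active means highest replicate inhibition of at least 40%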;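 further: plate controls were DMSO neutral control wells for no effect and unlabeled competitor peptide control wells for full effect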
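System: tagged CAL PDZ domain. Schedule: 1 h room-temperature incubation prior to read. Signal: fluorescence polarization (mP). Measure: percent inhibition from loss of millipolarization.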
CAL PDZ FP-2: blocks peptide binding to the human CAL PDZ domain; purified CAL PDZ, TMR-peptide fluorescence polarization, 1 h; inhibition, % at 24.9 µM; 300,000 compounds, 0.92% hits;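 active means mean inhibition of at least 30% with at least half of replicates also reaching 30%; inconclusive means no clear call, values can overlap the other calls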;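 further: 0% = DMSO neutral control and 100% = excess unlabeled competitor peptide PRC23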
dFosB act: mouse delta FosB homodimer activation. purified delta FosB, TAMRA-CDK5 oligo fluorescence polarization; percent of positive-control signal above neutral wells. 340,000 compounds, 0.99% hits. activation, % at 25 µM. AID 493131. P13346;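 active means mean activation above about 17%, with every replicate also reaching it, limit read from the data, passing the limit was not always enough; inconclusive means only one of the two conditions met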
An asterisk follows results filed as active; ? = inconclusive; . = no result shown; + = active, no number.

SMILES | CDK5 p35 inh | C2C12 statin | S100A4 inh HTS | CAL PDZ FP-1 | CAL PDZ FP-2 | dFosB act
O=C(O)c1ccc(-c2ccc(OS(=O)(=O)c3ccccc3F)cc2)cc1 | 1 | 15 | 1 | -3 | 45* | 2
COc1ccccc1N(CC(=O)Nc1ccccc1)S(=O)(=O)c1cccs1 | 1 | 4 | 10 | -1 | -1 | -3
CCOc1ccccc1NC(=O)Cn1nnc(C(=O)Nc2ccccc2Cl)c1N | -1 | . | . | 0 | 0 | 11
Cc1ccc2sc(N3CCN(C(=O)c4ccc([N+](=O)[O-])o4)CC3)nc2c1C | 1 | 85* | 30 | -2 | -4 | -1
COc1cccc(Cn2nnc(C(=O)Nc3cc(C)ccc3OC)c2N)c1 | 4 | 23 | . | 0 | 4 | 4
O=C(c1ccccc1)c1cc2ccccc2o1 | 0 | . | . | 0 | 5 | 0
CC(C)[C@H](NC(=O)c1ccco1)C(=O)OCC(=O)Nc1ccc(Cl)c(S(=O)(=O)N(C)C)c1 | -1 | -11 | -6 | -3 | 2 | -13
Cc1ccc2c(c1)c(C1=NC(=S)NC1=O)c(O)n2C | 0 | . | 0 | -1 | 30* | -11
Cc1ccc(S(=O)(=O)Nc2ccc3c(c2)CC(=O)N([C@@H](C)CO)C[C@@H](C)[C@H](CN(C)Cc2ccc(C(F)(F)F)cc2)O3)cc1 | . | 69* | . | . | . | .
C[C@@H]1CCCCO[C@@H](CN(C)S(=O)(=O)c2ccc(F)cc2)[C@H](C)CN([C@@H](C)CO)C(=O)c2cc(NC(=O)Nc3cccc4ccccc34)ccc2O1 | . | 84* | -20 | . | . | .
COc1cccc(C(=O)Nc2ccncc2)c1OC | 3 | -7 | 1 | -1 | -4 | -6
O=C(COC(=O)c1n[nH]c(=O)c2ccccc12)c1ccc(Cl)cc1 | 0 | . | . | . | -5 | -7
Cn1c(=O)c([N+](=O)[O-])c(NCc2ccccc2)c2ccccc21 | 1 | 122* | . | -3 | -2 | -2
COc1ccccc1CC(=O)Nc1cccc(C)n1 | 2 | -2 | 3 | 17 | 58* | -2
CCOC(=O)C(=O)c1c(-c2ccccc2)nc2ccccn12 | -1 | . | -3 | -2 | -10 | 0
O=C(Nc1cccc(Cl)c1)N[C@H]1CC[C@H](CCNC(=O)C2CCCC2)O[C@H]1CO | . | -4 | 132* | . | . | .
COn1c(SCC(N)=O)nc2ccccc2c1=O | 2 | 12 | . | -2 | -1 | 4
CCN(CC)Cc1cc(Nc2ccnc3cc(Cl)ccc23)ccc1O | 1 | -12 | 0 | 0 | -2 | 44*
Cc1ccc(S(=O)(=O)N(C)C[C@@H]2Oc3ncc(C#Cc4cccc(F)c4)cc3C(=O)N([C@H](C)CO)C[C@@H]2C)cc1 | . | 100* | 5 | . | . | .
Cc1ccc(-c2nnn(CC(=O)N(CCCO)C(C(=O)NC3CCCC3)c3ccc(Cl)cc3)n2)o1 (stereo not given) | 0 | 80* | 0 | -2 | -3 | ?
O=C(Nc1ccccc1N1CCCC1)c1cccc(-c2cc3ccccc3oc2=O)c1 | -2 | . | . | 0 | -4 | -7
COc1ccc(S(=O)(=O)n2nc(OC(=O)C3CCCCC3)cc2N)cc1 | 0 | 106* | . | . | -2 | 0
CN(C)CCCNC(=O)c1ccc(-c2cc(O)c3ncccc3c2)cc1 | -2 | 10 | 30 | -2 | -7 | 46*
Cc1ccc(S(=O)(=O)n2nc(-c3ccco3)nc2SCc2ccccc2)cc1 | -1 | 109* | . | -2 | -1 | -4
CC1=C(C(N)=O)C(c2ccc(Cl)cc2Cl)n2ncnc2N1 (stereo not given) | 1 | -8 | . | 0 | 38* | -4
SMILES | CDK5 p35 inh | C2C12 statin | S100A4 inh HTS | CAL PDZ FP-1 | CAL PDZ FP-2 | dFosB act
O=C(Oc1ccc(C(=S)N2CCOCC2)cc1Br)c1ccccc1F | 0 | 149* | . | -2 | 0 | -2
Cc1nn(CC(=O)NCCCN2CCCCC2)c(=O)c2cccn12 | -2 | 4 | -6 | -3 | 2 | -5
O=C(c1cccnc1)N1CC2(C1)[C@H](c1ccccc1)[C@@H](CO)N2C(=O)C1CCC1 | . | . | -3 | . | . | .
CC(OC(=O)c1ccccc1NS(=O)(=O)c1cccc(N)c1)C(=O)N(C)Cc1ccccc1 (stereo not given) | 1 | 86* | -14 | -1 | -2 | 0
CCN(C[C@H]1[C@H](c2ccccc2)[C@H](CO)N1C(C)=O)C(=O)NC1CCCC1 | . | 13 | -1 | . | . | .
CC1CSc2nc3sc4c(c3c(=O)n21)CCCC4 (stereo not given) | 1 | 141* | . | -2 | -4 | 1
CCOC(=O)c1c(N)c(C#N)c2n1CCCC2 | 0 | 113* | . | 0 | 2 | 0
O=C(c1cccc(-c2nnc(-c3ccccc3)o2)c1)N1CCCCC1 | -1 | 121* | . | -1 | -1 | -14
C[C@@H]1CN([C@@H](C)CO)C(=O)c2cc(NC(=O)c3ccncc3)ccc2O[C@@H](C)CCCCO[C@@H]1CN(C)Cc1ccc(C(F)(F)F)cc1 | . | 121* | -9 | . | . | .
Cc1ccc(N2C(=O)c3cccc4cccc(c34)C2=O)cc1 | 0 | 2 | -3 | 0 | 4 | 0
Cc1cc(C)n(CC(O)COc2cccc(OCC(O)Cn3nc(C)cc3C)c2)n1 (stereo not given) | 1 | 91* | . | -1 | . | -4
C[C@H]1CN([C@@H](C)CO)C(=O)c2cccc(NC(=O)Nc3cccc4ccccc34)c2O[C@H]1CN(C)Cc1ccccc1 | . | 25 | 13 | . | . | .
CC(C)CN(C(=O)C1CC1)c1c(N)n(Cc2ccccc2)c(=O)[nH]c1=O | -1 | 1 | 2 | -2 | -5 | 2
COc1ccc(-c2cn3cc([N+](=O)[O-])ccc3n2)cc1OC | 0 | . | 0 | 0 | 60* | -12
CCCCS(=O)(=O)N1CCCC(C(=O)Oc2ccccc2)C1 (stereo not given) | 1 | 9 | -20 | . | 66* | -1
CCCCN(CC)CCCNC(=O)c1cn(C)c(=O)c2c1c1ccccc1n2C | 1 | -11 | 2 | . | 37* | -2
N#C/C(=C(/O)c1cccs1)c1nc2ccccc2[nH]1 | -8 | -2 | -9 | -2 | -3 | -1
O=C(NNS(=O)(=O)c1ccccc1[N+](=O)[O-])c1cccc(Cl)c1 | 2 | . | . | -1 | -6 | 4
CS(=O)(=O)Oc1ccc(Br)c2cccnc12 | 1 | 1 | 1 | -1 | 74* | -1
CC(C)(O)C#Cc1ccc([C@H]2[C@@H](CO)N3CCCCN(C(=O)c4ccc(F)cc4)C[C@H]23)cc1 | . | . | 53 | . | . | .
COCc1[nH]nc2c1C(c1sccc1C)C(C#N)=C(N)O2 (stereo not given) | 1 | 94* | -2 | . | -5 | 1
Cc1cc(C)n(C(=O)c2ccc(C)c(S(=O)(=O)N3CCCC3)c2)n1 | -1 | 95* | . | -1 | -5 | -8
C[C@H](CO)N1C[C@H](C)[C@H](CN(C)S(=O)(=O)c2ccc(F)cc2)OCCCC[C@H](C)Oc2ccc(NS(C)(=O)=O)cc2C1=O | . | 105* | -24 | . | . | .
C[C@@H]1CN([C@H](C)CO)C(=O)Cc2cc(NC(=O)CCCCCC(=O)Nc3ccccc3N)ccc2O[C@H]1CN(C)Cc1ccc(Oc2ccccc2)cc1 | . | 104* | 0 | . | . | .
